From PubChem BioAssay
Tn7 DDE FP – DD(E)-Tn7 binding inhibition, primary FP screen; AID 720508; inhibition, % at 8.3 µM; P02675; 370,000 compounds, 0.13% hits; FP displacement of FITC-Tn7 peptide from fibrin DD(E); 0% = median of compound wells per plate;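 active means inhibition above the mean of compounds falling within the control limits plus 3 SD of them, cut at about 14% in these data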;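 further: 0% = plate median of compound wells and 100% = 10 µM Aha-Tn7 peptide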
Target sequence (P02675 whole entry, looked up): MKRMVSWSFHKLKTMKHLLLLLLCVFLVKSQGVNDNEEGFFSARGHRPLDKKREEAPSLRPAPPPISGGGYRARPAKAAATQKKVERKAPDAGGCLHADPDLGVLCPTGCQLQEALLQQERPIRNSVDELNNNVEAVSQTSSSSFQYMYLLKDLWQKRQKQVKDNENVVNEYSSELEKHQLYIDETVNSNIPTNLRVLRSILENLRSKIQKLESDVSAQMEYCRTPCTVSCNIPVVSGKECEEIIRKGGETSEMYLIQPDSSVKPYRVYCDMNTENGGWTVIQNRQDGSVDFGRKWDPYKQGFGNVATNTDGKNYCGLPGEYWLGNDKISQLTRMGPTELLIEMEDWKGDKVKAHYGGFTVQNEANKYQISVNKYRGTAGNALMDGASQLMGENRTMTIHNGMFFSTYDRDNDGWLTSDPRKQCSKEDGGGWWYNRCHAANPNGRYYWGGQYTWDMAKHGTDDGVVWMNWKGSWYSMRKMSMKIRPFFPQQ
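Assay system: human fibrin DD(E). Input: DD(E) 2 µM final. Medium: Tris buffer with calcium and detergent, pH 7.8. Compound dosing: single point at 8.3 µM. Timing: 10 min plus 3 h, room temperature. Technique: fluorescence polarization of the labelled Tn7 tracer. Read-out: percent inhibition. Replicates: singlicate testing.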
MT1-MMP act inh – blocks activation of human MT1-MMP | 360,000 compounds, 0.061% hits | HT1080 RFP-PRO-GFP cells, GFP/RFP ratio fluorescence, overnight; percent of plate control window, DMSO zero | P50281 | GFP/RFP ratio change, % at 20 µM | AID 651647;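 active means GFP/RFP ratio change of at least 30% with cell ATP level not reduced by more than half and red fluorescence within 50% of control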
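Test system: HT1080 cells expressing an RFP-PRO-GFP fluorescent reporter construct / Compound dosing: single-point 20 µM compound, 1% DMSO / Schedule: cells overnight before dosing, compound overnight, 37 °C, 5% CO2 / Evaluation: GFP/RFP fluorescence ratio / Control set: DMSO and RFP-L50D-GFP cell wells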
SKN-1 block – C. elegans SKN-1 inhibition. C. elegans VP596 Pgst-4::GFP/RFP ratio, acrylamide-induced, 24 h. inhibition, % at 21.8 µM. 360,000 compounds, 0.49% hits. AID 624304;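 active means interference check ratio from 0.5 to 1.5 plus GFP to RFP signal ratio inhibition reaching or exceeding a fixed threshold, cut at about 30% in these data, passing the limit was not always enough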
Tn6 DDE FP – disrupts Tn6 cyclic peptide binding to fibrin D-Dimer-E complex; P02675; Fibrin DD(E) TRITC-Tn6 fluorescence polarization displacement; inhibition, % at 8.3 µM; 370,000 compounds, 0.21% hits; AID 720509;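 active means inhibition above a per-campaign cutoff: mean of compounds within control limits plus 3 SD, cut at about 15% in these data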;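 further: 0% = median of all compound wells on the plate and 100% = blocking peptide control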
proKLK7 act – proKLK7 (human) activation, primary screen; purified proKLK7, EDANS-DABCYL substrate fluorescence; 100% is mature enzyme control, 0% vehicle; activation, % at 7 µM; 370,000 compounds, 0.9% hits; AID 652039; P49862;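 active means activation above the mean of all tested compounds plus 3 SD, computed per campaign excluding outliers beyond control limits, cut at about 13% in these data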
Neddylation inh – inhibitors of human cullin neddylation; TR-FRET cullin neddylation, biochemical; 360,000 compounds, 0.58% hits; AID 651699; calls only at 25 µM; in the data active means inhibition above about 36%
Starred values were filed as active, the others as inactive; i = inactive; x = no result given; + = active, no number; ! = a repeat was not active. Compounds with a hit are over-represented: about 2.2% of the library has one in this group of screens.

SMILES	Tn7 DDE FP	MT1-MMP act inh	SKN-1 block	Tn6 DDE FP	proKLK7 act	Neddylation inh
O=c1oc2c(CN3CCCCC3)c(O)ccc2cc1-c1nc2ccccc2[nH]1	6	-84	-4	2	5	x
COc1ccc2oc(C(=O)OC(C)C(=O)N(C)c3ccccc3)c(C)c2c1 (stereo unspecified)	3	3	5	2	-1	+
O=C(N/N=C/c1cc(Br)ccc1O)C(c1ccncc1)N1CCOCC1 (stereo unspecified)	-7	0	12	-1	-71	+
Cc1ccc(CNC(=O)c2ccc(S(=O)(=O)N3CCCCCC3)cc2)cc1	-1	-4	1	-6	0	i
Brc1ccc(OCc2cn3ccccc3n2)cc1	1	5	48*	-2	-1	i
O=C(COC(=O)CCNS(=O)(=O)c1ccccc1)Nc1ccc(OC(F)F)cc1	-6	-2	45*	-3	1	i
C/C(CCC1CC(C)(C)OC1=O)=N\NC(N)=S (stereo unspecified)	4	0	-5	-1	1	i
O=C(Nc1ccc(Br)c(Cl)c1)c1ccco1	-1	-1	86*	2	0	i
COc1ccc2c(c1)c(=O)oc1cc(OCC(=O)NCC3CCC(C(=O)O)CC3)ccc12 (stereo unspecified)	-1	0	-8	-5	-1	x
Cc1cc(C)c(C)c(S(=O)(=O)N2CCN(C(=O)c3cc(=O)[nH]c4ccccc34)CC2)c1C	-3	-2	15	2	0	i
c1ccc2c(c1)OCCc1c-2[nH]c2ccccc12	3	-2	52*	2	0	x
N#CC(c1ccc(Cl)cc1)c1ccc2c(C(F)(F)F)cc(C(F)(F)F)nc2n1 (stereo unspecified)	-5	-17	37*	1	0	i
CN(C)CCCNC(=O)c1cccc(-c2ccc3nccn3c2)c1	7	4	2	1	-1	i
CC1CC(=O)c2cnc(Nc3ccccc3)nc2C1 (stereo unspecified)	6	5	-10	5	0	+
CC1(C(=O)NS(=O)(=O)c2ccc(Cl)cc2)CCN1C(=O)CCc1ccc(Cl)cc1Cl (stereo unspecified)	-1	1	14	6	0	i
COC(=O)C1=C(C)NC(C)=C(C(=O)OC)C1C(=O)OCC(=O)N1c2ccccc2CC1C (stereo unspecified)	0	2	8	2	2	+!
CCCCCCCN1CCC(=O)N([C@H](CO)Cc2ccccc2)CC1	9	2	13	2	0	i
CC(C)C(=O)NCCc1nc(-c2ccccc2Cl)no1	-6	8	36*	-2	0	i
COc1cc(-c2nc3n(n2)C(c2ccc(F)cc2)C2=C(CCCC2=O)N3)cc(OC)c1OC (stereo unspecified)	-4	8	3	-3	2	i
Cc1csc2nc(CNS(=O)(=O)c3ccc4c(c3)CCCC4)cn12	-4	-1	36*	3	0	i
O=C(Nc1ccc2c(c1)Cc1ccccc1-2)c1ccco1	7	9	72*	-1	1	i
Cc1cc(C)n2c(SCCO)nnc2n1	-7	2	-9	2	0	i
COc1ccc(CNC(C)C2COc3ccccc3O2)c(OC)c1 (stereo unspecified)	-2	-4	37*	-1	0	i
C=CCNC(=S)N/N=C/c1ccc(N(CC)Cc2ccccc2)cc1	-2	-14	10	1	-15	+
CC(C)CCNC(=O)NC(=O)COc1ccccc1C#N	4	10	38*	-5	0	i
SMILES	Tn7 DDE FP	MT1-MMP act inh	SKN-1 block	Tn6 DDE FP	proKLK7 act	Neddylation inh
O=C(CNC(=O)c1ccco1)N/N=C/c1ccc(O)cc1O	-7	2	-1	6	-11	i
COc1ccc(CC(=O)OCC(=O)N2CCN(S(=O)(=O)c3ccc(C)cc3C)CC2)cc1OC	0	9	4	0	0	i
CC(=O)Nc1sc(C)c(C)c1C(=O)OCC(=O)NCc1ccccc1	-1	-1	-14	-5	-1	i
Cc1cccc(CC(=O)NCCn2c(C)cc3ccccc32)c1	4	14	38*	9	0	i
N/C(=N\OC(=O)COc1ccc2ccccc2c1)c1cccnc1	2	1	42*	-8	-1	i
CN(C)c1ccc(N=Cc2nc(-c3ccccc3)oc2OC(=O)c2cccc(Cl)c2)cc1	-1	-6	18	-2	0	i
CN1CCc2c(sc3c2C(=O)NC(c2ccccn2)N3)C1 (stereo unspecified)	12	-4	55	28*	-4	+
Cc1cc(=O)oc2cc(OCC(=O)N3CCOCC3)ccc12	4	-1	-4	-2	-2	i
Cc1cc(=O)oc2ccc(OCc3ccccc3)cc12	-9	8	2	3	2	i
Cc1ccc(Cn2cc(CN3CC(N4CCN(C5CCN(C)CC5)CC4)CS3(=O)=O)nn2)cc1 (stereo unspecified)	-4	5	12	0	0	i
Clc1ccc(-c2ccnc(-n3cccc3)n2)s1	-5	-9	43*	-4	-20	i
CC(C)Nc1ccc(Nc2ccnc3cc4ccccc4cc23)cc1	3	-2	-1	-2	2	i
O=C1c2cccc3c([N+](=O)[O-])ccc(c23)C(=O)N1c1nccs1	0	-283	-11	9	0	+
Nc1c2c(nc3ccn(Cc4ccccc4)c(=O)c13)CCC2	9	6	13	6	1	+
COc1cc(CCC(=O)OCC(=O)Nc2ccc(F)cc2F)cc(OC)c1OC	-5	0	40*	2	0	i
COc1ccc(-c2cn(-c3ccc(C)cc3)c(=O)n2CC(=O)Nc2ccc(OC)cc2OC)cc1	-5	0	38*	1	0	i
O=C(OC1CCOC1=O)c1cc(Cl)ccc1[N+](=O)[O-] (stereo unspecified)	3	-4	7	-5	0	i
COC(=O)C1CCN(C(=O)CN2CCC(C(=O)c3ccc(C)cc3)CC2)CC1	3	x	x	7	0	x
CCOc1ncccc1C(=O)OCC(=O)NCCc1ccc(S(N)(=O)=O)cc1	-1	-4	5	1	0	i
CC(C)(C)CC(=O)NC(=S)N1CCCCCC1	1	2	81*	2	0	i
COc1cccc(CNc2nc3cc(-c4cccc(Cl)c4)sc3c(=O)n2C)c1	3	1	5	-1	-1	i
O=C(N/C(=C\c1cccs1)C(=O)N1CCOCC1)c1ccco1	3	-2	9	9	0	i
CCCCN(CC)C(=O)c1cc2c(=O)n3cccc(C)c3nc2s1	-10	-1	10	4	4	+
